Assay results taken from ChEMBL document CHEMBL1140848, “Redox-active dinitrodiphenylthioethers against Leishmania: synthesis, structure-activity relationships and mechanism of action studies” (Bioorg Med Chem, 2009).
Active and inactive are the calls of the source. The rule behind the calls is not given here.

How the values were obtained:
[1] = system: Leishmania donovani; experiment: Antileishmanial activity against Leishmania donovani MHOM/SD/62/1S-CL2D axenic amastigotes after 3 days by tetrazolium dye based colorimetric assay; type: functional, organism-based; conditions: 72 h
How it was run: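 Axenic amastigotes adapted from promastigotes and kept in amastigote medium at 37 °C. 6 × 10^4 cells per well, 2-fold compound dilutions, 3 days at 37 °C in 5% CO2. Growth read as tetrazolium (CellTiter) absorbance at 490 nm several hours after dye addition. IC50 from a four-parameter dose-response fit. Three or more separate experiments.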

[2] = system: Leishmania amazonensis; experiment: Antileishmanial activity against beta-lactamase transfected Leishmania amazonensis in CD1 mouse macrophages assessed as infected macrophages after 72 hrs; type: functional, organism-based
How it was run: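 Starch-elicited peritoneal macrophages from CD-1 mice were plated at 1 × 10^6 cells/ml and adhered overnight. They were infected overnight at 34 °C with β-lactamase-expressing L. amazonensis (5 × 10^6 cells/ml) and washed. Twofold compound dilutions were applied for 72 h at 34 °C. Cells were lysed in 0.1% Triton X-100 with 100 µM nitrocefin for 4 h at 37 °C and read at A490. IC50 by four-parameter fit.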

[3] = Cytotoxicity against CD1 mouse macrophages at 6.3 uM after 72 hrs; type: cell-based; conditions: macrophage
[4] = system: Vero; experiment: Cytotoxicity against african green monkey Vero cells after 3 days by tetrazolium dye based colorimetric assay; type: cell-based; conditions: Chlorocebus sabaeus, 72 h
How it was run: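 Vero cells were grown in alpha-MEM with 10% HI-FBS. 1 × 10^3 cells per well received 2-fold compound dilutions for 3 days at 37 °C, 5% CO2. Growth was read as tetrazolium (CellTiter) absorbance at 490 nm. IC50 by four-parameter dose-response fit.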

[5] = Cytotoxicity against CD1 mouse macrophages at 13 uM after 72 hrs; type: cell-based; conditions: macrophage
[6] = system: Leishmania donovani; experiment: Antileishmanial activity against Leishmania donovani promastigotes assessed as induction of ROS production in by flow cytometric detection at 0.1 uM after 24 hrs; type: functional, organism-based
How it was run: (§1)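 Log-phase promastigotes were loaded with 10 µg/ml CM-H2DCFDA in FBS-free medium for 60 min at 25 °C. They were then resuspended at 1 × 10^6 cells/ml and exposed to compounds in 1% DMSO for 24 h. Fluorescence was read by flow cytometry on 10,000 cells and normalized to vehicle controls (=1.0). H2O2 250 µM served as positive control. Three experiments, SEM.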

[7] = system: Leishmania donovani; experiment: Antileishmanial activity against Leishmania donovani promastigotes assessed as induction of ROS production in by flow cytometric detection at 1 uM after 24 hrs; type: functional, organism-based; how it was run: as §1
[8] = system: Leishmania donovani; experiment: Antileishmanial activity against Leishmania donovani promastigotes assessed as induction of ROS production in by flow cytometric detection at 100 uM after 24 hrs; type: functional, organism-based; how it was run: as §1
[9] = system: Leishmania donovani; experiment: Antiparasitic activity against Leishmania donovani promastigotes assessed as reduction of membrane potential by rhodamine 123 assay; type: functional
How it was run: (§2)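 Promastigotes at 1 × 10^6 cells/ml were exposed to compounds in 1% DMSO for 24 h, at 10 µM and above. FCCP 100 µM for 2 h served as positive control. Cells were then stained with 1 µM rhodamine 123 for 1 h and read by flow cytometry. Results are % fluorescence reduction against vehicle controls. Three experiments, SEM.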

[10] = system: Leishmania donovani; experiment: Reduction of parasitemia in Leishmania donovani LV82 promastigotes infected BALB/c mouse at 50 mg/kg/day, ip for 5 days relative to control; type: functional; parameters: scale not given: the % may be the effect or the level left; conditions: route intraperitoneal
[11] = Lipophilicity, log P of the compound; type: physicochemical; conditions: octanol/water
How it was run: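 clogP was calculated with the ChemAxon/Marvin program.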

[12] = system: Leishmania donovani; experiment: Antileishmanial activity against Leishmania donovani promastigotes assessed as induction of ROS production in by flow cytometric detection at 10 uM after 24 hrs; type: functional, organism-based; how it was run: as §1
[13] = system: Leishmania donovani; experiment: Antiparasitic activity against Leishmania donovani promastigotes assessed as reduction of membrane potential 10 uM by rhodamine 123 assay; type: functional; parameters: scale not given: the % may be the effect or the level left; how it was run: as §2
[14] = system: Leishmania donovani; experiment: Reduction of parasitemia in Leishmania donovani LV82 promastigotes infected BALB/c mouse at 25 mg/kg/day, ip for 5 days relative to control; type: functional; parameters: scale not given: the % may be the effect or the level left; conditions: route intraperitoneal
How it was run: (§3)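 Infected BALB/c mice were dosed i.p. once daily for 5 days, starting 7 days post-infection. Vehicles were 10% DMSO/70% cremophor-ethanol (3:1)/20% PBS, or PBS for miltefosine. On day 14, Giemsa-stained liver smears were scored as amastigotes per 1000 liver cells × liver weight (mg) and compared with vehicle controls. 4–5 mice per group, SD.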

[15] = system: Leishmania donovani; experiment: Reduction of parasitemia in Leishmania donovani infected BALB/c mouse at 3 mg/kg/day, ip for 5 days relative to control; type: functional; parameters: scale not given: the % may be the effect or the level left; conditions: route intraperitoneal; how it was run: as §3
[16] = Cytotoxicity against CD1 mouse macrophages assessed as infected macrophages at 3.1 uM after 72 hrs; type: cell-based; conditions: macrophage

Compound | IC50 [1] | IC50 [2] | IC50 [4] | further results
O=[N+]([O-])c1cc(C(F)(F)F)cc([N+](=O)[O-])c1Nc1ccc(Cl)cc1Cl | 25 µM | – | – | –
Cc1cc(Sc2ccc([N+](=O)[O-])cc2)c(Cl)cc1Cl | 88 µM | – | – | –
Cc1cc([N+](=O)[O-])c(Sc2cc(C)c(Cl)cc2Cl)c([N+](=O)[O-])c1 | > 200 µM | – | – | Activity [6]: inactive; Activity [7]: inactive; Activity [12]: inactive; Activity [9]: < 20%
Cc1cc(Sc2ccc(C(F)(F)F)cc2[N+](=O)[O-])c(Cl)cc1Cl | 98 µM | – | – | –
O=[N+]([O-])c1cc(C(F)(F)F)cc([N+](=O)[O-])c1SC1CCCCC1 | 35 µM | – | – | –
COc1ccc(Sc2c([N+](=O)[O-])cc(C#N)cc2[N+](=O)[O-])cc1 | – | – | – | Activity [14]: 28%
CCCCCCCCCCCCCCCCOP(=O)([O-])OCC[N+](C)(C)C [MILTEFOSINE] | – | – | – | Activity [15]: 41%
CCSc1c([N+](=O)[O-])cc(C(F)(F)F)cc1[N+](=O)[O-] | 98 µM | – | – | –
Cc1cc(Sc2c(C(F)(F)F)cc(C(F)(F)F)cc2C(F)(F)F)c(Cl)cc1Cl | 100 µM | – | – | –
Cc1cc(Sc2ncc(C(F)(F)F)cc2[N+](=O)[O-])c(Cl)cc1Cl | 59 µM | – | – | –
COc1cc([C@@H]2c3cc4c(cc3[C@H](O)[C@H]3COC(=O)[C@H]23)OCO4)cc(OC)c1OC [PODOFILOX] | – | – | 0.023 µM | –

Second part, led by results:

IC50 [1] | IC50 [2] | Compound | IC50 [4] | further results
0.62 µM | 1800 nM | Cc1cc(Sc2c([N+](=O)[O-])cc([N+](=O)[O-])cc2C(F)(F)F)c(Cl)cc1Cl | 5.2 µM | Activity [3]: Toxic
0.56 µM | 3400 nM | Cc1cc(Sc2c([N+](=O)[O-])cc(C(F)(F)F)cc2[N+](=O)[O-])c(Cl)cc1Cl | 9.7 µM | Activity [5]: Toxic; Activity [6]: inactive; Activity [7]: inactive; Activity [8]: Active; Activity [9]: Dose-dependent effect; Activity [10]: -2%; logP [11]: 6.85
1 µM | 5800 nM | Cc1cc(Sc2c([N+](=O)[O-])cc(C#N)cc2[N+](=O)[O-])c(Cl)cc1Cl | 11 µM | Activity [5]: Toxic; Activity [12]: Active; Activity [8]: Active; Activity [13]: 90%
1.9 µM | 5100 nM | COc1ccc(Sc2c([N+](=O)[O-])cc(C(F)(F)F)cc2[N+](=O)[O-])cc1 | 12 µM | –
3.4 µM | – | O=[N+]([O-])c1cc(C(F)(F)F)cc([N+](=O)[O-])c1Oc1ccc(Cl)cc1Cl | – | –
0.96 µM | 2600 nM | O=[N+]([O-])c1cc(C(F)(F)F)cc([N+](=O)[O-])c1Sc1ccccc1 | 6 µM | Activity [3]: Toxic
0.4 µM | 2600 nM | O=[N+]([O-])c1cc(C(F)(F)F)cc([N+](=O)[O-])c1Sc1ccc(Cl)cc1Cl | 4.3 µM | Activity [16]: Toxic
23 µM | – | Cc1cc(Sc2c([N+](=O)[O-])cccc2[N+](=O)[O-])c(Cl)cc1Cl | – | Activity [9]: < 20%
3.3 µM | – | O=[N+]([O-])c1cc(C(F)(F)F)cc([N+](=O)[O-])c1Sc1ccc(O)cc1 | – | –
1.6 µM | 2400 nM | Cc1cccc(Sc2c([N+](=O)[O-])cc(C(F)(F)F)cc2[N+](=O)[O-])c1 | 7.3 µM | Activity [3]: Toxic
7.3 µM | – | O=C(O)c1ccccc1Sc1c([N+](=O)[O-])cc(C(F)(F)F)cc1[N+](=O)[O-] | – | –
